High-throughput results as filed in PubChem BioAssay.
TbHK1 inh: blocks Trypanosoma brucei hexokinase 1 activity; AID 1430; hit rate 0.11% among 220,000; recombinant TbHK1, G6PDH-coupled NADH A340; inhibition, % at 10 µM;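 active means inhibition of 50% or more in the single-dose primary screen; inactive means inhibition below 50%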
Runt-SMMHC FRET: blocks binding of human RUNX1 Runt domain to CBFb-SMMHC | inhibition, % at 20 µM | hit rate 0.74% among 220,000 | Cerulean-Runt/Venus-CBFb-SMMHC FRET ratio 530/480, 1 h | AID 1434;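 active means mean inhibition across duplicate retests at 20 µM reaching about 50%, limit read from the data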;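 further: 0% = DMSO wells and 100% = wells with excess untagged CBFb-SMMHC; inhibitors lower the FRET ratio by blocking Runt binding to CBFb-SMMHC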
Target sequence (Q01196 whole entry, looked up, the tested form may be a part): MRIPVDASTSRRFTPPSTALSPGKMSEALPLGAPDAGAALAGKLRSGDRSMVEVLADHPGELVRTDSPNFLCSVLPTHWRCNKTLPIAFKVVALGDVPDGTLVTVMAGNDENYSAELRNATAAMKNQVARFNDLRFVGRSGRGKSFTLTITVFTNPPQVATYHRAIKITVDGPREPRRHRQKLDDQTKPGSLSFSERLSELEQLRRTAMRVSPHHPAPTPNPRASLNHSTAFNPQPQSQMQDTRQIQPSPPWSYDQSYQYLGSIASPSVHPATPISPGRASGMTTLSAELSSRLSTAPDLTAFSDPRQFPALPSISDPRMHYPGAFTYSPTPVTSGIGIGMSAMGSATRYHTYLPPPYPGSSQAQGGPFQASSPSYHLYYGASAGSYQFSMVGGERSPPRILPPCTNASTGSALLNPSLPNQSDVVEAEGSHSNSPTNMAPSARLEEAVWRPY
Target sequence (Q13951 whole entry, looked up, the tested form may be a part): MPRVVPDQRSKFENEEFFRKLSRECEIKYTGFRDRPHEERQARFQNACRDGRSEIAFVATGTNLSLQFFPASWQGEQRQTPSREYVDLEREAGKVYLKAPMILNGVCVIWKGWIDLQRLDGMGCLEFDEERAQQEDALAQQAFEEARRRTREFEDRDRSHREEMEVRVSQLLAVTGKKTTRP
RanGTP-Imp inh: disruptors of Ran-importin-beta complex formation – biochemical, FRET, CFP-Ran, YFP-importin-beta, homogeneous, primary screen; inhibition, % (no concentration beside the values); cell-free CFP-Ran/YFP-importin-beta FRET ratio; AID 2216; hit rate 1.1% among 300,000;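 active means more than half of the replicate wells show a fall in the fluorescence ratio signal beyond about 16%, limit read from the data, passing the limit was not always enough; inconclusive means exactly half of the replicate wells pass the set limit; inactive means fewer than half of replicates pass the limit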;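 further: 0% = DMSO wells and 100% = Ran loaded with GDP instead of GTP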
Hck Nef HTS: blocks Nef-activated human Hck kinase; Recombinant Hck-YEEI plus Nef, Z-Lyte FRET kinase assay; hit rate 0.68% among 220,000; inhibition, % at 20 µM; P08631;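 active means Hck-Nef kinase inhibition above about 50%, limit read from the data; inactive means inhibition below that limit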;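 further: 0% = DMSO with Hck plus Nef and 100% = Hck alone without Nef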
Runt-CBFb FRET: blocks binding of human RUNX1 Runt domain to CBFb. inhibition, % at 20 µM. Cerulean-Runt/Venus-CBFb FRET ratio 530/480, 1 h. Q01196+Q13951. hit rate 0.46% among 220,000;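 active means inhibition over about 50% at 20 µM in the single-dose screen, limit read from the data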;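 further: 0% = DMSO wells and 100% = excess unlabeled CBFb competitor control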
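Schedule: protein complex preformed 1 h, compound exposure 1 h, room temperature, dark; test system: Cerulean-labeled Runt domain protein; amount: 100 nM per protein; buffer or medium: Tris 50 mM pH 7.5, KCl, K2SO4, 0.01% BSA; read-out: loss of energy transfer signal; detection: FRET fluorescence; controls: 5 µM unlabeled CBFb as full-inhibition high control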
Runt-CBFb TRFRET: disrupts human RUNX1 Runt domain binding to CBFb; AID 1502; TR-FRET RUNX1 Runt domain-CBFb binding; shares compounds with Runt-CBFb FRET; inhibition, % at 20 µM; hit rate 20% among 480; in the data active means inhibition above about 40%
* = called active by the depositor; i = inactive; ? = inconclusive; / = not tested or not shown; + = active, no number. This is a sample that favours compounds with a hit; in the whole collection about 1.9% have one here.

SMILES | TbHK1 inh | Runt-SMMHC FRET | RanGTP-Imp inh | Hck Nef HTS | Runt-CBFb FRET | Runt-CBFb TRFRET
CN(C)CCC(O)(c1ccccc1)c1ccccc1 | 1.5 | 0.3 | 1.1 | -1.4 | 0.0 | /
CCSc1nc(=S)n(Cc2ccccc2)c(C)c1C(C)=O | -12.3 | 1.1 | 0.9 | 5.6 | -2.5 | /
COc1ccc(N2C(=O)C(Cl)=C(Oc3cccc(OC)c3)C2=O)cc1 | -2.7 | 44.1 | / | 31.0 | 57.4* | 43.3*
C=CCn1c(N)c(C(=O)OC(C)(C)C)c2nc3ccccc3nc21 | -15.0 | 95.2* | 29.4* | 41.1 | 69.8* | -5.1
O=C(CN1CCN(c2ccccc2)CC1)Nc1cccc(C(F)(F)F)c1 | -1.9 | -1.0 | 9.2 | -0.5 | 59.4* | -15.5
O=c1o[nH]c(-c2ccccc2)c1-c1ccccc1 | / | / | 6.9 | / | / | /
CC(=O)Nc1ccc(S(=O)(=O)NNC(=O)c2cccc(Cl)c2)cc1 | 3.8 | 1.0 | 3.5 | 10.7 | 8.1 | /
COC(OC)c1ccnc(-c2ccc(OC(C)=O)cc2)n1 | -2.3 | -0.6 | 2.4 | 21.6 | -1.0 | /
CCOC(=O)c1cc(C(=O)NCc2ccc(Cl)cc2Cl)nn1C | 0.2 | -1.8 | 0.4 | 0.3 | -6.0 | /
COc1ccc(CCNc2ccc(C(CC(N)=O)NC(=O)c3ccc(Br)cc3)cc2[N+](=O)[O-])cc1 (centres undefined) | -7.6 | -3.5 | 4.3 | 8.2 | -3.6 | /
CCCS(=O)(=O)c1nc(S(=O)(=O)c2ccc(C)cc2)c(N2CCC3(CC2)OCCO3)s1 | / | / | 2.3 | / | / | /
N#Cc1c2c(c(Nc3ccccc3)n3c1nc1ccccc13)CCC2 | -3.1 | 70.5* | 76.7* | 0.4 | 54.8* | -1.5
Cc1cc(C)n2nc3nc4c(cc3c2n1)CCCC4 | -23.9 | / | 5.1 | 15.7 | 65.0* | 62.8*
O=C(O[C@@H]1OC2COC(=O)c3cc(O)c(O)c(O)c3-c3c(cc(O)c(O)c3O)C(=O)O[C@@H]([C@H]1O)[C@@H]2O)c1cc(O)c(O)c(O)c1 | 49.9 | 41.7 | 5.5 | 37.7 | 56.6* | 66.7*
Cc1cccc2cc(C(c3nnnn3Cc3ccccc3)N3CCN(c4ccccc4)CC3)c(=O)[nH]c12 (centres undefined) | -8.6 | -0.7 | 6.0 | -1.3 | 51.2* | i
CN(C)CCCNS(=O)(=O)c1ccc(N2CCC(c3ccc(Cl)cc3)=N2)cc1 | -33.3 | 93.3* | 26.6* | + | 57.3* | -25.4
COc1ccc2nc(Cl)cc(Cl)c2c1 | -2.2 | -3.1 | 0.2 | 19.2 | -0.4 | /
COc1ccc(OC)c2c1C(=O)C(Cl)=C(Cl)C2=O | 4.4 | 66.2* | 1.3 | -38.5 | 67.9* | 19.4
Fc1cccc(C[n+]2csc3ccccc32)c1 | 20.5 | 70.5 | 5.2 | -1.6 | 55.6* | -9.6
Cc1cc(C)c2c(n1)sc1c(-c3ccccc3)c(C#N)c(N)nc12 | -9.5 | 83.0* | 81.9* | 15.3 | 60.1* | 2.5
COCCCNC(=O)c1c(N)n(/N=C/c2cccnc2)c2nc3ccccc3nc12 | -19.1 | 23.8 | 7.6 | -4.7 | 9.0 | /
O=C(CSc1nc2ccccc2s1)Nc1cc(C(=O)O)cc(C(=O)O)c1 | -5.7 | 52.4 | -0.7 | 49.5 | 55.2* | 33.2
CCOC(=O)N/N=C/c1c(F)c(F)c(F)c(F)c1F | 34.3 | 1.4 | / | 4.3 | 50.4* | -14.5
Cc1cc(C)cc(C(=O)NC(=S)Nc2cccnc2)c1 | / | / | 4.1 | / | / | /
O=C1CC(N2CCC(O)(c3ccc(Cl)cc3)CC2)C(=O)N1Cc1ccc(N2CCCC2=O)cc1 (centres undefined) | 0.1 | -3.0 | 2.3 | 6.1 | 66.3* | -13.0
SMILES | TbHK1 inh | Runt-SMMHC FRET | RanGTP-Imp inh | Hck Nef HTS | Runt-CBFb FRET | Runt-CBFb TRFRET
CCOc1ccc2nc(NCCCNC(=O)c3cc(OC)c(OC)c(OC)c3)c(C#N)cc2c1 | -3.6 | 81.1* | 134.9* | -12.7 | 59.5* | 7.1
COCCCn1c(C(=O)Nc2ccc3c(c2)OCO3)cc2c(=O)n3ccccc3nc21 | / | / | -0.6 | / | / | /
CCOCCCNC(=O)c1cc2c(=O)n3cccc(C)c3nc2n1C | / | 20.5 | 5.9 | / | 4.7 | /
CCOC(=O)C1=C(C)N(c2ccc(OC)cc2)C(=O)/C1=C\c1ccc(O)c(OCC)c1 | -1.9 | -4.1 | -12.2 | -309.3 | 65.2* | 32.2
COC(=O)CC(NC(=S)NC(=O)c1ccccc1)c1ccc(Br)cc1 (centres undefined) | / | / | -2.3 | / | / | /
O=C(COC(=O)c1cccc(C(=O)OCC(=O)NC2CC2)n1)NC1CC1 | -1.7 | -0.1 | 0.7 | -20.7 | -1.6 | /
O=C(NC(=S)NNC(=O)c1ccccc1[N+](=O)[O-])c1ccc(Br)cc1 | / | / | 1.6 | / | / | /
CCOC(=O)c1c(NC(=O)c2ccccc2)sc2c1CCc1ccccc1-2 | 2.1 | 26.8 | 0.8 | 7.9 | 54.8* | 6.2
O=C(NNc1cc(Br)c(O)c(Br)c1)c1ccccc1 | -8.9 | 36.5 | -3.8 | 14.5 | 77.7* | 44.8*
C/C(CC(=O)NCc1ccco1)=N\NC(=O)c1ccc(Cl)cc1Cl | / | / | 2.0 | / | / | /
CCc1ccc2[nH]c3nc(C)cc(C)c3c(=O)c2c1 | 21.6 | 82.6* | 12.6 | 22.3 | 57.5* | -140.7
O=c1c2ccccc2sc2ccc(Cl)cc12 | 7.8 | 127.6* | 20.5* | 8.1 | 69.3* | i
COc1ccc(-c2nc(=S)[nH][nH]2)cc1OC | -3.1 | 31.0 | 1.0 | 22.2 | 51.4* | -39.0
S=C(NCCCN1CCOCC1)NCCCN1CCOCC1 | 4.6 | 23.2 | -1.3 | 10.7 | 50.4* | 23.1
CCc1ccccc1NC(=O)NC1CC2CCC(C1)N2Cc1ccco1 (centres undefined) | 4.9 | 2.6 | 5.5 | 19.2 | 0.2 | /
COc1ccc(/C=C(\C#N)C(=O)Nc2cccc3ncccc23)cc1OC | -50.3 | 60.1* | 50.4* | 32.0 | 69.2* | 63.7*
CN1CCc2cccc3c2[C@H]1Cc1ccc(O)c(O)c1-3 | 15.8 | / | 3.2 | 3.9 | 73.3* | 36.1
CCC1(C)Cc2c(sc3[nH]c(=O)[nH]c(=O)c23)CS1 (centres undefined) | 41.7 | / | 5.9 | 0.4 | 56.7* | 17.7
CCN1CCN(c2nc(C)nc3c2sc(=S)n3C)CC1 | -51.7 | 38.5 | / | -23.0 | 53.2* | -1.2
CCc1nnc(NS(=O)(=O)c2ccc(NC(=S)NC(=O)/C=C/c3ccccc3)cc2)s1 | 1.1 | -2.7 | -2.8 | 4.7 | -4.1 | /
O=C1/C(=C/c2cccc(F)c2)Oc2cc(O)ccc21 | / | / | -38.5 | / | / | /
Cc1c(NC(=O)c2ccc3c(c2)C(=O)N(Cc2ccco2)C3=O)cccc1C(=O)O | 6.0 | -0.6 | 1.1 | 23.3 | 1.2 | /
COc1cc(CN2CCC(Oc3cc(C(=O)NC4CC4)ccc3OC)CC2)cc(OC)c1 | / | / | 5.6 | / | / | /
COc1ccccc1CNC(=O)c1cccnc1 | / | / | 2.6 | / | / | /
Cc1ccnc(NC(=O)CCc2c[nH]c3ccccc23)c1 | / | / | 3.5 | / | / | /
Cc1ccc(/C=N/n2c(-c3cccc(Cl)c3)n[nH]c2=S)o1 | -14.3 | 9.3 | 2.0 | 7.8 | 17.1 | /
O=S(=O)(Nc1ccc(-c2nc3cccnc3s2)cc1)c1ccc(Cl)s1 | -40.8 | / | ? | 9.1 | 67.7* | 29.6
O=C(CC1S/C(=N/N=C/c2ccco2)NC1=O)Nc1cccc(Cl)c1Cl (centres undefined) | -23.0 | -2.3 | ? | 42.3 | -0.4 | /
COC(=O)c1c(N)n(-c2ccc(N3CCOCC3)cc2)c2nc3ccccc3nc12 | / | -1.1 | / | / | -0.8 | /
